# ChEMBL document CHEMBL4196155 (J Med Chem, 2018)
# Calls of active or inactive are those of the source. The calls are words filed in the database; no cut-off is given here.
# Tests used:
# [1] = molecular target: T1, Melatonin receptor type 1A (Homo sapiens, UniProt P48039); assay: Intrinsic agonist activity at human MT1 receptor expressed in […] NIH/3T3 cell membranes assessed as induction of G protein activation incubated for 30 mins by [35S]GTPgammaS binding assay relative to melatonin; type: functional
# Method in brief: (§1)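 NIH3T3 membranes bearing cloned human MT1 or MT2 (15–25 μg protein) incubated 30 min at 30 °C with [35S]GTPγS 0.3–0.5 nM, GDP 50 μM, NaCl 100 mM, MgCl2 3 mM. […] Maximal stimulation above basal was divided by that of 100 nM MLT in the same experiment. Run in triplicate.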
# [2] = molecular target: T2, Melatonin receptor type 1B (Homo sapiens) (UniProt P49286); assay: Intrinsic agonist activity at human MT2 receptor expressed in […] NIH/3T3 cell membranes assessed as induction of G protein activation incubated for 30 mins by [35S]GTPgammaS binding assay relative to melatonin; type: functional; method in brief: as §1
# T2 sequence (whole entry): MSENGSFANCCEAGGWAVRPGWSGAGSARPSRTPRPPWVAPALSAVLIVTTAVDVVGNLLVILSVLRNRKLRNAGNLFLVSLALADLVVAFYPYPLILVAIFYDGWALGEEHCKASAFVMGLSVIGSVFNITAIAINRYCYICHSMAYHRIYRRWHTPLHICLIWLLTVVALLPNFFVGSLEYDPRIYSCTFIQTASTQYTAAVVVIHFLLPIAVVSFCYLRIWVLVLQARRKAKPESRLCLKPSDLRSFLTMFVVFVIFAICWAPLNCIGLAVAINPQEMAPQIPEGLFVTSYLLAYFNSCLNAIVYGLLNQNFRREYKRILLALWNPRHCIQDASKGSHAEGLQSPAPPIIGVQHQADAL
# [3] = molecular target: T1, Melatonin receptor type 1A; assay: biochemical
# [4] = molecular target: T3, Melatonin receptor type 1B (Homo sapiens, UniProt P49286); assay: biochemical
# T3 sequence (P49286 whole entry): T2 sequence (whole entry)
# [5] = molecular target: T4, Fatty-acid amide hydrolase 1 (Rattus norvegicus, UniProt P97612); assay: Inhibition of FAAH1 in Wistar rat brain homogenates using [3H]anandamide as substrate incubated for 30 mins by liquid scintillation counting method
# T4 sequence (P97612 whole entry): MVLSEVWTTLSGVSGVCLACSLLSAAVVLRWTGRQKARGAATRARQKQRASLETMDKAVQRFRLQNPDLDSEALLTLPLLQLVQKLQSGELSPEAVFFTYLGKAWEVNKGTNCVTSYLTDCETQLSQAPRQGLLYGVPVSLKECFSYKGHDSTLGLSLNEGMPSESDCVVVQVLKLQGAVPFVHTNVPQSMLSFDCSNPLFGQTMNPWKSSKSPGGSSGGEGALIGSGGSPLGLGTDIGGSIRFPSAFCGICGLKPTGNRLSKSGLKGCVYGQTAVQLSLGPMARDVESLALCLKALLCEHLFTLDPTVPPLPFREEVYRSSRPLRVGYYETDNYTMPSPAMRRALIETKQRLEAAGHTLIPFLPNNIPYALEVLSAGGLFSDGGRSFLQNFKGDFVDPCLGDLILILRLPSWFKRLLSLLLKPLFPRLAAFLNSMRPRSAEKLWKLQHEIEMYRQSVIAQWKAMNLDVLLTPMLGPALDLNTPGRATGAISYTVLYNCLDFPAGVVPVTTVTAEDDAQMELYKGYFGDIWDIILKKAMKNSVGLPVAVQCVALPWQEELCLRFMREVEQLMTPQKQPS
# Method in brief: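 Wistar rat brain homogenised in ice-cold Tris 50 mM pH 7.5 with 0.32 M sucrose, spun 1,000 × g 10 min at 4 °C; supernatant used. Homogenate (50 μg protein) incubated 30 min at 37 °C in Tris 50 mM pH 7.5, 0.05% fatty-acid-free BSA, 10 μM anandamide plus [3H]anandamide (20,000 cpm), varying compound concentrations, final DMSO 1%. Stopped with CHCl3/MeOH 1:1; aqueous [3H]ethanolamine counted. IC50 from at least two determinations.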
# Oryctolagus cuniculus [6] = assay: Reduction in hypertonic saline solution-induced elevated intraocular pressure in New Zealand White rabbit at 1 mM dosed topically before hypertonic saline solution injection measured after 240 mins; type: functional, organism-based
# Method in brief: (§2)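 Male SPF New Zealand albino rabbits, 2–2.5 kg, four per compound. 0.05 mL of 1 mM solution in 0.9% NaCl, 0.1% DMSO, 0.1% EtOH was dropped into one eye, vehicle into the other, before intravitreal 0.1 mL 5% hypertonic saline. IOP was read by tonometry after oxybuprocaine 0.2% once the rise had stabilised at 30–40 mm Hg, then after treatment. Analysis by 2-way ANOVA with Bonferroni.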
# Oryctolagus cuniculus [7] = assay: Reduction in hypertonic saline solution-induced elevated intraocular pressure in New Zealand White rabbit at 1 mM dosed topically before hypertonic saline solution injection measured after 60 mins; type: functional, organism-based; method in brief: as §2
# Oryctolagus cuniculus [8] = assay: Reduction in hypertonic saline solution-induced elevated intraocular pressure in New Zealand White rabbit at 1 mM dosed topically before hypertonic saline solution injection measured after 120 mins; type: functional, organism-based; method in brief: as §2
# T1 sequence (P48039 whole entry): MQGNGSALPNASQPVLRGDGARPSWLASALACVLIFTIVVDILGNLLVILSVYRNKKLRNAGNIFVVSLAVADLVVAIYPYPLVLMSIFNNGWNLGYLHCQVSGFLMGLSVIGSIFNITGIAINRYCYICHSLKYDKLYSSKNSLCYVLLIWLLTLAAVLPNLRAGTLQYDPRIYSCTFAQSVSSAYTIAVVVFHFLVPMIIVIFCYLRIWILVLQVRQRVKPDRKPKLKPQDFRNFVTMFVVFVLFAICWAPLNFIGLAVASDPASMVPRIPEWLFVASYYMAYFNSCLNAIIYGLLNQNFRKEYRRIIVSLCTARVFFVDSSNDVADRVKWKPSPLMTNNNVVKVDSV
Structure (SMILES),Intrinsic activity [1],Intrinsic activity [2],Ki [3],Ki [4],IC50 [5],Activity (Oryctolagus cuniculus [6]),Activity (Oryctolagus cuniculus [7]),Activity (Oryctolagus cuniculus [8])
CC(=O)NCCN(C)c1cccc(OCCCCN)c1,0.32,0.35,3.09 µM,12.9 µM,,,,
CC(=O)NCCc1c[nH]c2ccc(OCCCCCCNC(=O)Oc3cccc(-c4ccccc4)c3)cc12,0.73,1.02,0.00603 µM,0.00457 µM,0.00238 µM,inactive,Active,inactive
CC(=O)NCCN(C)c1cccc(OCCCCCCNC(=O)Oc2cccc(-c3ccccc3)c2)c1,0.7,0.75,0.0214 µM,0.0331 µM,0.00134 µM,,,
CC(=O)NCCc1c[nH]c2ccc(OCCCCCCCCNC(=O)Oc3cccc(-c4ccccc4)c3)cc12,0.73,0.53,0.0049 µM,0.00631 µM,0.004 µM,inactive,Active,inactive
CC(=O)NCCN(C)c1cccc(OCCCCOc2cccc(O)c2)c1,0.27,0.18,0.186 µM,0.603 µM,,,,
CC(=O)NCCN(C)c1cccc(OCCCCOc2cccc(OC(=O)NC3CCCCC3)c2)c1,0.07,0.05,0.0347 µM,0.0537 µM,0.184 µM,,,
CC(=O)NCCN(C)c1cccc(OCCCCNC(=O)Oc2cccc(-c3ccccc3)c2)c1,0.64,0.39,0.0129 µM,0.0447 µM,0.00145 µM,,,
NC(=O)c1cccc(-c2cccc(OC(=O)NC3CCCCC3)c2)c1,,,,,,,Active,inactive
CC(=O)NCCN(C)c1cccc(OCCCCCCNC(=O)Oc2cccc(-c3cccc(C(N)=O)c3)c2)c1,0.79,1.01,0.0389 µM,0.0155 µM,0.00043 µM,,inactive,Active
CC(=O)NCCc1c(Br)[nH]c2ccc(OCCCCCCNC(=O)Oc3cccc(-c4ccccc4)c3)cc12,0.73,0.97,0.000776 µM,0.0017 µM,0.00085 µM,Active,,Active
COc1ccc2[nH]cc(CCNC(C)=O)c2c1,,,,,,,Active,inactive
CC(=O)NCCN(C)c1cccc(OCCCCCCCCNC(=O)Oc2cccc(-c3ccccc3)c2)c1,0.85,0.96,0.0316 µM,0.0324 µM,0.00063 µM,,inactive,Active
CC(=O)NCCN(C)c1cccc(OCCCCCCN)c1,0.34,0.08,0.447 µM,0.398 µM,,,,
CC(=O)NCCN(C)c1cccc(OCCCCCCOc2cccc(O)c2)c1,0.62,0.57,0.0589 µM,0.331 µM,,,,
CC(=O)NCCN(C)c1cccc(OCCCCCCNC(=O)Oc2cccc(-c3cccc(O)c3)c2)c1,0.89,0.94,0.0295 µM,0.0269 µM,0.00036 µM,,inactive,Active
CCC(=O)NCCN(C)c1cccc(OCCCCCCNC(=O)Oc2cccc(-c3ccccc3)c2)c1,0.77,0.88,0.0162 µM,0.0191 µM,0.00307 µM,,,
CC(=O)NCCN(C)c1cccc(OCCCCCCOc2cccc(OC(=O)NC3CCCCC3)c2)c1,0.71,0.71,0.0275 µM,0.295 µM,0.197 µM,,,
